Tests used:
KYSE-510 [1] = assay: Potentiation of 0.5 uM cisplatin-induced toxicity in 0.5 uM cisplatin resistant human KYSE-510 cells at 1 uM pretreated for 48 hrs followed by 0.5 uM cisplatin treatment by MTT assay; assay type: functional
CAL-27 [2] = assay: Cytotoxicity against cisplatin sensitive human CAL27 cells after 72 hrs by MTT assay; assay type: functional, cell-based; conditions: CAL-27, 72 h
CAL-27 [3] = assay: Potentiation of 1 uM cisplatin-induced toxicity in 1 uM cisplatin resistant human CAL27 cells at 0.5 uM pretreated for 48 hrs followed by 1 uM cisplatin treatment by MTT assay; assay type: functional
A2780 [4] = assay: Potentiation of 5 uM cisplatin-induced toxicity in 5 uM cisplatin resistant human A2780 cells at 0.5 uM pretreated for 48 hrs followed by 5 uM cisplatin treatment by MTT assay; assay type: functional
Histone deacetylase [5] = assay: Inhibition of HDAC in cisplatin resistant human CAL27 cells after 18 hrs by fluorescence assay; assay type: cell-based; conditions: cal-27
MDA-MB-231 [6] = assay: Potentiation of 40 uM cisplatin-induced toxicity in 1 uM cisplatin resistant human MDA-MB-231 cells at 1 uM pretreated for 48 hrs followed by 1 uM cisplatin treatment by MTT assay; assay type: functional
A2780 [7] = assay: Potentiation of 1 uM cisplatin-induced toxicity in 5 uM cisplatin resistant human A2780 cells at 0.5 uM pretreated for 48 hrs followed by 5 uM cisplatin treatment by MTT assay; assay type: functional
Histone deacetylase [8] = assay: Inhibition of HDAC in cisplatin resistant human A2780 cells after 18 hrs by fluorescence assay; assay type: cell-based
CAL-27 [9] = assay: Potentiation of cisplatin-induced toxicity in cisplatin resistant human CAL27 cells at 1 uM pretreated for 48 hrs followed by cisplatin treatment by MTT assay; assay type: functional
Procedure, shortened: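 Resistant sublines pretreated 48 h with 1 μM HDAC inhibitor, then cisplatin over a concentration range for 72 h; MTT viability read at 544/690 nm. Cisplatin IC50 from four-parameter logistic fit of pooled data (≥3 experiments, triplicate); shift factor = IC50 of cisplatin alone divided by IC50 of the combination.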

MDA-MB-231 [10] = assay: Potentiation of 25 uM cisplatin-induced toxicity in 1 uM cisplatin resistant human MDA-MB-231 cells at 0.25 uM pretreated for 48 hrs followed by 1 uM cisplatin treatment by MTT assay; assay type: functional
A2780 [11] = assay: Potentiation of 20 uM cisplatin-induced toxicity in 5 uM cisplatin resistant human A2780 cells at 0.25 uM pretreated for 48 hrs followed by 5 uM cisplatin treatment by MTT assay; assay type: functional
CAL-27 [12] = assay: Potentiation of 45 uM cisplatin-induced toxicity in 1 uM cisplatin resistant human CAL27 cells at 0.25 uM pretreated for 48 hrs followed by 1 uM cisplatin treatment by MTT assay; assay type: functional
KYSE-510 [13] = assay: Potentiation of 0.75 uM cisplatin-induced toxicity in 0.5 uM cisplatin resistant human KYSE-510 cells at 1.5 uM pretreated for 48 hrs followed by 0.5 uM cisplatin treatment by MTT assay; assay type: functional
Procedure, shortened: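 Cisplatin-resistant Kyse510 CisR (derived by weekly cycles of cisplatin over 24−30 weeks), grown in RPMI 1640 with 10% FCS at 37 °C, 5% CO₂. Test agent added 48 h before cisplatin, then 72 h further incubation. Viability by MTT (read at 544/690 nm) relative to untreated control wells. Combination index by Chou−Talalay method. Mean of three experiments.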

CAL-27 [14] = assay: Potentiation of 1 uM cisplatin-induced toxicity in 1 uM cisplatin resistant human CAL27 cells at 1.5 uM pretreated for 48 hrs followed by 1 uM cisplatin treatment by MTT assay; assay type: functional
MDA-MB-231 [15] = assay: Potentiation of […] cisplatin-induced toxicity in 1 uM cisplatin resistant human MDA-MB-231 cells at 0.25 uM pretreated for 48 hrs followed by 1 uM cisplatin treatment by MTT assay; assay type: functional

IC50 (Histone deacetylase [5]): 0.36 µM
IC50 (Histone deacetylase [8]): 0.32 µM
SMILES: Cc1cc(C)cc(C(=O)NOCCCCCC(=O)NO)c1
Activity (KYSE-510 [1]): Dose-dependent effect
fractional inhibitory concentration index (FICI) (KYSE-510 [1]): 0.08
IC50 (CAL-27 [2]): 1.03 µM
Activity (CAL-27 [3]): Dose-dependent effect
fractional inhibitory concentration index (FICI) (CAL-27 [3]): <0.2
Activity (A2780 [4]): Dose-dependent effect
fractional inhibitory concentration index (FICI) (A2780 [4]): 0.73
Activity (MDA-MB-231 [6]): Dose-dependent effect
fractional inhibitory concentration index (FICI) (MDA-MB-231 [6]): 0.78
Activity (A2780 [7]): Dose-dependent effect
fractional inhibitory concentration index (FICI) (A2780 [7]): 0.85
Activity (CAL-27 [9]): Dose-dependent effect
fold change (FC) (CAL-27 [9]): 21.6
Activity (MDA-MB-231 [10]): Dose-dependent effect
Activity (A2780 [11]): Dose-dependent effect
fractional inhibitory concentration index (FICI) (A2780 [11]): 0.76
Activity (CAL-27 [12]): Dose-dependent effect
fractional inhibitory concentration index (FICI) (CAL-27 [12]): 0.27
Activity (KYSE-510 [13]): Dose-dependent effect
fractional inhibitory concentration index (FICI) (KYSE-510 [13]): 0.05
Activity (CAL-27 [14]): Dose-dependent effect
fractional inhibitory concentration index (FICI) (CAL-27 [14]): 0.48
Activity (MDA-MB-231 [15]): Dose-dependent effect
fractional inhibitory concentration index (FICI) (MDA-MB-231 [15]): 0.9

Reference: ChEMBL document CHEMBL2311425, “Histone deacetylase (HDAC) inhibitors with a novel connecting unit linker region reveal a selectivity profile for HDAC4 and HDAC5 with improved activity against chemoresistant cancer cells” (J Med Chem, 2013)
